Screening data from PubChem.
MC4R barr agon: activates human MC4R beta-arrestin recruitment; hit rate 0.98% among 360,000; U2OS MC4R beta-arrestin complementation, luminescence; percent of melanotan II response, DMSO zero; activation, % at 8.9 µM; AID 540308;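 active means activation above a per-plate cutoff, the mean activation of sample wells on that plate plus 3 SD, cut at about 8% in these data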
Target sequence (P32245 whole entry, looked up): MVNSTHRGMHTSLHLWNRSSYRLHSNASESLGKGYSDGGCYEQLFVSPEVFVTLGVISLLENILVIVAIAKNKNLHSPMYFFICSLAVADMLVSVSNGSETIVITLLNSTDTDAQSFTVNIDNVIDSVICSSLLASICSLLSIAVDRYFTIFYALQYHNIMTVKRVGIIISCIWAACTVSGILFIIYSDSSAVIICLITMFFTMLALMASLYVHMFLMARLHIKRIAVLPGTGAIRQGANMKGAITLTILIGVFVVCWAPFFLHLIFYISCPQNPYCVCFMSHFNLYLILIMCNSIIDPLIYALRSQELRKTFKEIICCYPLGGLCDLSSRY
Calb FLC: affects C. albicans growth with fluconazole; C. albicans CaCi-2 + fluconazole, Alamar Blue growth, 48 h; growth inhibition, % (test concentration not listed); hit rate 0.57% among 300,000; AID 1979;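 active means growth inhibition above about 58% in most replicates, limit read from the data, passing the limit was not always enough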;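 further: all wells also contain fluconazole at 8 µg/ml as a sub-toxic cotreatment; 0% = median of DMSO wells and 100% = median of geldanamycin control wells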
Efflux pump inh: blocks antifungal efflux pumps in multiplex yeast assay | hit rate 0.44% among 330,000 | S. cerevisiae Candida pump triplex, Nile Red efflux | inhibition, % at 10 µM;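 active means plate passing quality check with inhibition over a set limit, or well fluorescence over plate mean plus 4 SD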;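 further: Nile Red retained in pooled yeast measured as flow cytometry median fluorescence; 0% = buffer negative control and 100% = Enniatin B positive control; higher means more Nile Red kept so more efflux inhibition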
MC4R antag cAMP: antagonists of human melanocortin 4 receptor (MC4R). hit rate 0.48% among 360,000. P32245. MC4R-expressing cells, MTII-stimulated cAMP, LANCE TR-FRET. inhibition, % at 6.5 µM;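 active means inhibition above its plate's cutoff, the mean of tested wells on that plate plus 3 SD, cut at about 29% in these data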;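 further: 0% = Melanotan II alone and 100% = Melanotan II plus saturating MCL0020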
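System – human MC4R-expressing U2OS cells · Also added – Melanotan II · Dosing – one concentration, 6.5 µM nominal · Timing – 30-min compound, 1-h challenge, 1-h detection, room temperature · Measured by – Eu-cAMP/anti-cAMP TR-FRET, emission 671 nm · Replicates – singlicate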
GalR3 antag: blocks the human galanin receptor 3. O60755. HEK293 GalR3-CNG cAMP membrane potential fluorescence; galR3 body fused to GalR1 C-terminus. inhibition, % at 3 µM. hit rate 0.44% among 360,000. AID 651719;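 active means inhibition above the screen-wide average plus 3 SD, cut at about 13% in these data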;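 further: forskolin and galanin both at EC90 stimulate the cells; cAMP rise reported by CNG channel membrane potential dye signal; 0% = forskolin plus galanin with DMSO and 100% = forskolin alone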
Target sequence (O60755 1-299 limits assumed): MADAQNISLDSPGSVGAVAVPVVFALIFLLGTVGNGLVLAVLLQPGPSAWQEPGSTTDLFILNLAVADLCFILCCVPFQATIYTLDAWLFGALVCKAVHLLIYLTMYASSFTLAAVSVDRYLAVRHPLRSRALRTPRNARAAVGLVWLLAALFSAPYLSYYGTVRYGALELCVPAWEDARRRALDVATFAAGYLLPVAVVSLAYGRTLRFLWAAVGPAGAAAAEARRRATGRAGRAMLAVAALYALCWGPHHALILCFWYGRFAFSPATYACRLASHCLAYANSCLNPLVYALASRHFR
TAG inh: triacylglycerol accumulation inhibition | H9c2 cells, Nile Red lipid (TAG) fluorescence; cells loaded with 200 µM oleic acid | inhibition, % at 12.5 µM | hit rate 0.66% among 230,000;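 active means pattern-corrected inhibition of lipid staining of at least 50% with the nuclear-stain viability signal not falling by more than 50%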;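 further: 0% = DMSO wells and 100% = triacsin C control wells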
Active calls of the source: *; x = no result shown. An excerpt weighted towards active compounds, which were near 2.9% of everything screened.

SMILES	MC4R barr agon	Calb FLC	Efflux pump inh	MC4R antag cAMP	GalR3 antag	TAG inh
CNC[C@@H](Cc1ccccc1)NC[C@@H](CC1CCCCC1)NCCCc1ccccc1	11.5*	79.1*	x	0.5	-4.3	126.5
COC(=O)C[C@H]1C[C@H]2c3cc(NC(=O)Cc4ccncc4)ccc3O[C@H]2[C@@H](CO)O1	-0.4	x	x	-1.1	-6.2	7.2
Oc1cc(NCCN2CCOCC2)cc2cccnc12	0.2	x	0.2	-8.4	2.6	73.7*
O=C(NNC(=O)c1ccccc1-c1ccccc1C(=O)O)c1ccccc1	-2.8	9.2	0.0	5.6	-4.2	4.3
CN1CCN(CCC(=O)Nc2ccc3c(c2)OCO3)CC1	-1.9	7.0	0.0	8.3	0.9	-10.7
COc1cccc(CN(C)C(=O)C2CCCN(C(=O)c3ccc(Cl)cc3)C2)c1 (configuration not stated)	-0.2	x	x	11.2	-1.8	6.4
Cn1c2ccccc2c2cnn(CC(=O)Nc3ccccc3Br)c(=O)c21	3.0	-6.5	-0.1	-4.5	-2.4	21.5
O=C(COC(=O)CCc1nc2ccccc2n1-c1ccccc1)Nc1cccc(Cl)c1	3.9	-4.8	0.3	-4.0	-8.8	x
C/C(=N\NC(=O)c1cc(C2CC2)nc2ccccc12)c1ccc(C)s1	0.2	3.1	0.0	0.3	-5.8	-8.7
CCc1ccc(OC2(C)CCN(Cc3ccc(SC)cc3)C2)cc1 (configuration not stated)	1.5	x	x	1.0	-4.5	-4.5
CC1=CC(C)(C)N2C(=O)C3(NCCc4c3[nH]c3ccccc43)c3cc(C)cc1c32 (configuration not stated)	1.7	-4.0	0.1	10.5	-6.8	67.5*
CN(Cc1ccco1)C(=O)[C@@H](Cc1ccccc1)NC(=O)[C@H]1O[C@@H](n2ccc(=O)[nH]c2=O)[C@H](O)[C@@H]1O	x	x	x	x	-6.9	x
CCOc1ccccc1C1NC(=O)NC(C)=C1C(=O)OC1CCCCC1 (configuration not stated)	1.5	-7.5	0.0	7.2	-4.7	x
CCOc1ccc2nc(NC(=O)C3CSC4(C)CCC(=O)N34)sc2c1 (configuration not stated)	0.3	x	-0.2	18.1	0.0	8.6
CCOC(=O)c1c(NC(=O)C2c3ccccc3Oc3ccccc32)sc(C(=O)N(CC)CC)c1C	-1.2	4.7	0.1	2.4	x	80.5*
COc1ccc(NC(=O)N(C)C[C@H]2Oc3cc(Br)ccc3S(=O)(=O)N([C@H](C)CO)C[C@@H]2C)cc1	-0.9	x	x	17.7	-6.2	-6.8
CC(C)CNc1ncnc2c1ncn2[C@H]1CN(CCN2CCOCC2)C[C@@H](CO)O1	-2.6	x	x	7.8	-5.8	9.7
Cc1cc(C)cc(-n2c(C)cc(/C=C3\C(=N)N4N=C(CC(C)C)SC4=NC3=O)c2C)c1	-0.5	46.9	-0.1	4.0	0.5	x
CN1CCN(c2cc3c(c4c2[nH]c2ccccc24)C(=O)CC(C)(C)C3)CC1	0.8	101.0*	0.2	-15.5	2.1	54.1*
COc1ccc(OCCn2c(=N)n(CCO)c3ccccc32)cc1	-1.5	7.0	-0.1	-2.5	-3.7	-7.4
Cc1cc(Cl)ccc1OCC(=O)Nc1ccncc1	-0.3	7.5	0.7	15.9	55.2*	-22.1
Cc1cc(N2CCN(C(c3ccccc3)c3ccccc3)CC2)n2ncnc2n1	0.6	9.0	-0.1	-1.7	-3.8	-14.3
CC(=O)C1(C)C(=O)N(c2ccc(F)cc2)C(=O)N1c1ccc(F)cc1 (configuration not stated)	-0.2	x	x	0.5	-8.4	-13.7
Cc1ccc(C(=O)CC(=O)c2ccccc2C)c(O)c1	0.5	81.1*	-0.1	10.3	6.1	x
Cc1nn(C)c(C)c1NC(=O)COc1ccc(Cl)cc1Br	-2.5	x	0.1	8.8	52.7*	-2.8
SMILES	MC4R barr agon	Calb FLC	Efflux pump inh	MC4R antag cAMP	GalR3 antag	TAG inh
c1ccc2c(-c3cc(NCc4ccncc4)n4nccc4n3)cccc2c1	1.4	x	x	-1.5	-6.7	4.3
Cn1c2c(c(=O)n(C)c1=O)C(C(F)(F)F)(C(F)(F)F)N=C(c1ccc(Cl)cc1)N2	0.1	84.1*	0.1	10.4	x	x
Cc1nc2c(=O)[nH]c(=S)[nH]c2[nH]c1=O	-1.1	x	x	0.1	0.5	-6.7
O=c1[nH]c(CN2CCN(Cc3ccccc3)CC2)nc2scc(-c3ccccc3)c12	-2.0	-5.0	0.0	-1.3	-1.9	11.6
COc1cc(N/C(=C\C(=O)c2ccccc2)c2ccccc2)ccc1Cl	x	x	x	x	-5.7	x
COc1ccc(CNC(=O)c2ccc(N3CCOCC3)c([N+](=O)[O-])c2)cc1	1.0	14.3	0.0	16.1	-3.6	0.2
CCC1=NN(C(=O)c2ccccc2Br)C(O)(c2ccc(Br)cc2)C1 (configuration not stated)	0.7	2.3	0.0	0.0	-4.3	-0.2
Cc1ccc(O)c(C(=O)CC(=O)c2ccc(C(C)(C)C)cc2)c1	12.3*	-2.2	0.0	1.5	0.2	-3.9
NC(=O)N1CCC2(CC1)NC(=O)N(c1ccccc1)N2	0.0	108.6*	0.0	26.7	3.8	-4.2
CCCCCCN(C(=O)CCl)c1ccccc1	18.3*	3.7	0.0	8.0	-8.3	25.5
COc1ccc(/C=C/C(=O)c2cc(F)ccc2OC(=O)c2ccccc2OC)cc1OC	-3.5	24.6	x	-23.1	-2.9	56.5*
COc1ccc(Nc2ccnc3ccccc23)cc1	-1.9	-5.6	-0.2	1.8	2.1	3.7
O=C(Nc1nc(-c2ccc(S(=O)(=O)N3CCCC3)cc2)cs1)c1cccs1	-1.1	x	-0.1	-0.7	-0.8	5.4
O=C(Nc1ccc(Cl)c(Cl)c1)Nc1ccon1	-0.4	70.8	6.5*	-14.0	-3.8	12.8
CCOC1=C2[C@H](c3ccc(Cl)cc3)N(S(=O)(=O)c3ccc(C)cc3)C[C@H]2n2c(=O)n(-c3ccccc3)c(=O)n2C1	x	x	x	x	-4.6	x
Cc1ccc(C2NC(=O)c3n[nH]c(C(C)C)c32)cc1 (configuration not stated)	x	x	x	x	-5.3	x
CC(/C=N/n1c(-c2ccc(Cl)cc2)n[nH]c1=S)=C\c1ccco1	1.8	14.9	3.9	10.1	-3.5	x
COc1ccc(C2CC(=O)C(c3ccc(F)cc3)=CN2Cc2ccccc2)cc1 (configuration not stated)	x	x	x	x	-10.9	x
O=C(NNC(=S)Nc1ccc(Cl)c(Cl)c1)c1ccccn1	-4.7	101.6*	0.1	4.8	3.3	-0.8
O=C(Oc1coc(CSc2ncccn2)cc1=O)c1cccc([N+](=O)[O-])c1	0.3	-5.4	-0.1	18.0	-6.5	-13.8
O=C(NCc1ccccc1)[C@@H]1CCCN1C(=O)[C@H]1CCCN1C(=O)c1ccc(Cl)c(Cl)c1	x	x	x	x	-6.0	x
CCN1CCN(C(=O)c2ccc(CSc3ccc(C)cc3)cc2)CC1	0.4	98.1*	0.0	4.6	-5.7	x
CC(C)Nc1ccc(Nc2ccnc3cc4ccccc4cc23)cc1	8.5*	-0.5	0.1	-12.5	-2.0	128.8
COc1ccc(-c2nc(N/N=C(\C)c3ccc(O)cc3)c3ccccc3n2)cc1	-1.2	6.3	-0.1	27.6	-7.2	54.9*
Cc1ccsc1/C=N/NS(=O)(=O)c1ccc([N+](=O)[O-])cc1	0.9	101.2*	-0.1	-3.5	1.1	x
